According to ChEMBL document CHEMBL1122393, “Potent antagonists of the antidiuretic responses to arginine-vasopressin based on modifications of [1-(beta-mercapto-beta,beta-cyclopentamethylenepropionic acid),2-D- phenylalanine,4-valine]arginine-vasopressin at position 4” (J Med Chem, 1983):
Numbered stars: 1 amine (or outer) side, 2 acyl side, 3 side chain; on linkers, the order of the positions; unused ones are H or OH. Bridge positions count the residues as written; N and C are the ends. Square brackets hold non-standard residues; d marks the D form. Peptide text beside a SMILES is read from it. X1 = O=C(CC1(S[*:2])CCCCC1)[*:1]

Legend:
Rattus norvegicus [1] = species: Rattus norvegicus; assay: In vitro anti-oxytocic potency of compound in rat uterus in presence of 0.5 mM of Mg; type: functional; conditions: read-out: pA2 (converted)
Procedure, shortened: (§1)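 Oxytocic antagonism on isolated rat uteri, with the USP posterior pituitary reference standard as agonist. Potency is expressed as a pA2 value.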

Rattus norvegicus [2] = species: Rattus norvegicus; assay: In vitro anti-oxytocic potency of compound in rat uterus in absence of Mg; type: functional; conditions: read-out: pA2 (converted); procedure, shortened: as §1
Rattus norvegicus [3] = species: Rattus norvegicus; assay: Effective dose of compound was determined for anti-vasopressor potency in rat; type: functional
Procedure, shortened: (§2)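 Intravenous vasopressor assay in phenoxybenzamine-treated rats under urethane anaesthesia, with the USP posterior pituitary reference standard as agonist. Each antagonist was given at two doses. The effective dose (nmol/kg) is the dose that cuts the response to 2x units of agonist to the response to 1x unit given before antagonist. It was interpolated on a log scale between the two doses.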

Rattus norvegicus [4] = species: Rattus norvegicus; assay: Effective dose of compound was determined for antiantidiuretic potency in rats; type: functional, Urine
Procedure, shortened: (§3)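 Antidiuretic assay in rats under ethanol anaesthesia, with the USP posterior pituitary reference standard as agonist, given intravenously. The standard was injected 20 min after antagonist, or 10 min for analogues without agonism. Two antagonist doses were used, and the effective dose (nmol/kg) was log-interpolated as the dose reducing the 2x-unit response to the 1x-unit response. In vivo pA2 = −log(effective dose/estimated volume of distribution).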

[5] = Ratio of anti-vasopressor ED to antidiuretic ED was determined; type: functional, Urine
Procedure, shortened: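 Ratio computed as antivasopressor effective dose divided by antiantidiuretic effective dose. Both effective doses come from intravenous rat assays and are defined as the dose (nmol/kg) that reduces the 2x-unit agonist response to the 1x-unit response.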

Rattus norvegicus [6] = assay: In vivo antiantidiuretic potency of compound was determined in rats; type: functional, organism-based; conditions: Urine, read-out: pA2 (converted); procedure, shortened: as §3
Rattus norvegicus [7] = assay: The compound tested in vivo for anti-vasopressor potency in rats; type: functional, organism-based; conditions: read-out: pA2 (converted); procedure, shortened: as §2
Rattus norvegicus [8] = assay: (§4) In vivo anti-oxytocic potency of compound was determined in rat uterus; type: functional, organism-based; conditions: read-out: pA2 (converted)
Procedure, shortened: (§5)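 Rat uterus in situ, with synthetic oxytocin as agonist. Two antagonist doses were used, and the effective dose (nmol/kg) was interpolated on a log scale as the dose reducing the 2x-unit response to the 1x-unit response.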

[9] = Ratio of anti-oxytocic ED to antidiuretic ED was determined; type: functional, Urine
Procedure, shortened: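 Ratio computed as antioxytocic effective dose divided by antiantidiuretic effective dose. Both effective doses are defined as the dose (nmol/kg) that reduces the 2x-unit agonist response to the 1x-unit response.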

Rattus norvegicus [10] = assay: as §4; type: functional; procedure, shortened: as §5
Rattus norvegicus [11] = species: Rattus norvegicus; assay: Effective dose of compound was determined for antiantidiuretic potency in rats; Weak agonist; type: functional, organism-based; conditions: Urine, filed as partial agonist
Procedure, shortened: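 Intravenous antidiuretic assay in rats under ethanol anesthesia. The agonist was the USP posterior pituitary reference standard, injected 20 min after the antagonist to allow recovery from initial antidiuretic responses. Antagonist was given at high and low doses. The effective dose (nmol/kg) reduces the response to 2x units of agonist to that of 1x unit given before antagonist, log-interpolated.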

Rattus norvegicus [12] = species: Rattus norvegicus; assay: Effective dose of compound was determined for anti-vasopressor potency in rat; Weak agonist; type: functional, organism-based; conditions: filed as partial agonist

Compound | Kb (Rattus norvegicus [1]) [nM] | Kb (Rattus norvegicus [2]) [nM] | ED (Rattus norvegicus [3]) [nM/kg] | ED (Rattus norvegicus [4]) [nM/kg] | ED ratio [5] | Kb (Rattus norvegicus [6]) [nM] | Kb (Rattus norvegicus [7]) [nM] | Kb (Rattus norvegicus [8]) [nM] | ED ratio [9] | ED (Rattus norvegicus [10]) [nM/kg] | ED (Rattus norvegicus [11]) | ED (Rattus norvegicus [12])
NC(=O)CNC(=O)[C@H](CCCN=C(N)N)NC(=O)[C@@H]1CCCN1C(=O)[C@@H]1CSSC2(CCCCC2)CC(=O)N[C@H](Cc2ccccc2)C(=O)N[C@@H](Cc2ccccc2)C(=O)N[C@@H](Cc2ccc(O)cc2)C(=O)N[C@@H](CC(N)=O)C(=O)N1 | 37.2 | 20.9 | 22 | ~178 | 0.12 | ~2690 | 263 | – | – | – | – | –
CC[C@H](C)[C@@H]1NC(=O)[C@H](Cc2ccccc2)NC(=O)[C@@H](Cc2ccccc2)NC(=O)CC2(CCCCC2)SSC[C@@H](C(=O)N2CCC[C@H]2C(=O)N[C@@H](CCCN=C(N)N)C(=O)NCC(N)=O)NC(=O)[C@H](CC(N)=O)NC1=O ([dF]FINCPRG-NH2; linker N-5 via X1) | 6.46 | 9.12 | 0.99 | 0.46 | 2.2 | 5.75 | 13.8 | 77.6 | 13 | 5.8 | – | –
CCCC[C@@H]1NC(=O)[C@H](Cc2ccccc2)NC(=O)[C@@H](Cc2ccccc2)NC(=O)CC2(CCCCC2)SSC[C@@H](C(=O)N2CCC[C@H]2C(=O)N[C@@H](CCCN=C(N)N)C(=O)NCC(N)=O)NC(=O)[C@H](CC(N)=O)NC1=O | 16.6 | 28.8 | 2.1 | 5.6 | 0.4 | 75.9 | 30.2 | – | – | – | – | –
C[C@@H](O)[C@@H]1NC(=O)[C@H](Cc2ccccc2)NC(=O)[C@@H](Cc2ccccc2)NC(=O)CC2(CCCCC2)SSC[C@@H](C(=O)N2CCC[C@H]2C(=O)N[C@@H](CCCN=C(N)N)C(=O)NCC(N)=O)NC(=O)[C@H](CC(N)=O)NC1=O | 9.77 | 9.12 | 2.9 | 1.7 | 1.7 | 24 | 41.7 | 44.7 | 1.9 | 3.2 | – | –
NC(=O)CNC(=O)[C@H](CCCN=C(N)N)NC(=O)[C@@H]1CCCN1C(=O)[C@@H]1CSSC2(CCCCC2)CC(=O)N[C@H](Cc2ccccc2)C(=O)N[C@@H](Cc2ccccc2)C(=O)N2CCC[C@H]2C(=O)N[C@@H](CC(N)=O)C(=O)N1 | 3720 | 1740 | – | – | – | – | – | – | – | – | Partial agonist | Partial agonist
NC(=O)CNC(=O)[C@H](CCCN=C(N)N)NC(=O)[C@@H]1CCCN1C(=O)[C@@H]1CSSC2(CCCCC2)CC(=O)N[C@H](Cc2ccccc2)C(=O)N[C@@H](Cc2ccccc2)C(=O)N[C@@H](CC2CCCCC2)C(=O)N[C@@H](CC(N)=O)C(=O)N1 | 25.7 | 16.6 | 9 | 4.6 | 2 | 64.6 | 200 | – | – | – | – | –
CCC[C@@H]1NC(=O)[C@H](Cc2ccccc2)NC(=O)[C@@H](Cc2ccccc2)NC(=O)CC2(CCCCC2)SSC[C@@H](C(=O)N2CCC[C@H]2C(=O)N[C@@H](CCCN=C(N)N)C(=O)NCC(N)=O)NC(=O)[C@H](CC(N)=O)NC1=O | 19.1 | 9.33 | 1.4 | 6.9 | 0.2 | 102 | 18.6 | – | – | – | – | –
CC(C)[C@@H]1NC(=O)[C@H](Cc2ccccc2)NC(=O)[C@@H](Cc2ccccc2)NC(=O)CC2(CCCCC2)SSC[C@@H](C(=O)N2CCC[C@H]2C(=O)N[C@@H](CCCN=C(N)N)C(=O)NCC(N)=O)NC(=O)[C@H](CC(N)=O)NC1=O ([dF]FVNCPRG-NH2; linker N-5 via X1) | – | – | 0.58 | 0.67 | 0.9 | – | – | – | – | 8.9 | – | –
CC[C@@H]1NC(=O)[C@H](Cc2ccccc2)NC(=O)[C@@H](Cc2ccccc2)NC(=O)CC2(CCCCC2)SSC[C@@H](C(=O)N2CCC[C@H]2C(=O)N[C@@H](CCCN=C(N)N)C(=O)NCC(N)=O)NC(=O)[C@H](CC(N)=O)NC1=O | – | 18.6 | 1.4 | 0.77 | – | 11 | 20 | 30.2 | – | 2.4 | – | –
NC(=O)CC[C@@H]1NC(=O)[C@H](Cc2ccccc2)NC(=O)[C@@H](Cc2ccccc2)NC(=O)CC2(CCCCC2)SSC[C@@H](C(=O)N2CCC[C@H]2C(=O)N[C@@H](CCCN=C(N)N)C(=O)NCC(N)=O)NC(=O)[C@H](CC(N)=O)NC1=O [listing 1 of 2 here] | – | – | 0.3 | 4.3 | 0.07 | – | – | – | 0.9 | 4 | – | –
C[C@@H]1NC(=O)[C@H](Cc2ccccc2)NC(=O)[C@@H](Cc2ccccc2)NC(=O)CC2(CCCCC2)SSC[C@@H](C(=O)N2CCC[C@H]2C(=O)N[C@@H](CCCN=C(N)N)C(=O)NCC(N)=O)NC(=O)[C@H](CC(N)=O)NC1=O | 18.6 | 20.9 | 1.9 | 2.2 | 0.9 | 30.2 | 28.2 | – | – | – | – | –
NC(=O)CNC(=O)[C@H](CCCN=C(N)N)NC(=O)[C@@H]1CCCN1C(=O)[C@@H]1CSSC2(CCCCC2)CC(=O)N[C@H](Cc2ccccc2)C(=O)N[C@@H](Cc2ccccc2)C(=O)NCC(=O)N[C@@H](CC(N)=O)C(=O)N1 | 46.8 | 17.4 | 11 | 97 | 0.11 | 1410 | 162 | – | – | – | – | –
CC(C)C[C@@H]1NC(=O)[C@H](Cc2ccccc2)NC(=O)[C@@H](Cc2ccccc2)NC(=O)CC2(CCCCC2)SSC[C@@H](C(=O)N2CCC[C@H]2C(=O)N[C@@H](CCCN=C(N)N)C(=O)NCC(N)=O)NC(=O)[C@H](CC(N)=O)NC1=O | 13.2 | – | 1.3 | 66 | 0.02 | 851 | 20 | – | – | – | – | –
NC(=O)CNC(=O)[C@H](CCCN=C(N)N)NC(=O)[C@@H]1CCCN1C(=O)[C@@H]1CSSC2(CCCCC2)CC(=O)N[C@H](Cc2ccccc2)C(=O)N[C@@H](Cc2ccccc2)C(=O)N[C@@H](Cc2ccccc2)C(=O)N[C@@H](CC(N)=O)C(=O)N1 | 21.4 | 26.9 | 25 | 65 | 0.5 | 851 | 355 | – | – | – | – | –
NC(=O)CC[C@@H]1NC(=O)[C@H](Cc2ccccc2)NC(=O)[C@@H](Cc2ccccc2)NC(=O)CC2(CCCCC2)SSC[C@@H](C(=O)N2CCC[C@H]2C(=O)N[C@@H](CCCN=C(N)N)C(=O)NCC(N)=O)NC(=O)[C@H](CC(N)=O)NC1=O [listing 2 of 2 here] | 3.72 | 2.57 | – | – | – | 61.7 | 4.47 | 56.2 | – | – | – | –
